Reference: ChEMBL document CHEMBL5705892, “MK-2206, an allosteric Akt inhibitor, enhances antitumor efficacy by standard chemotherapeutic agents or molecular targeted drugs in vitro and in vivo” (Mol Cancer Ther, 2010)
The source made the active and inactive calls. The calls are words filed in the database; no cut-off is given here.

Legend:
[1] = tested on: SK-OV-3; experiment: Synergistic antiproliferative activity against human SK-OV-3 cells assessed as combination index at ED90 measured after 96 hrs in presence of lapatinib by celltiter-glo assay; format: functional
[2] = tested on: SK-OV-3; experiment: Synergistic antiproliferative activity against lapatinib pretreated human SK-OV-3 cells assessed as combination index at ED50 measured after 72 hrs by celltiter-glo assay; format: functional
[3] = tested on: NCI-H441; experiment: Induction of apoptosis in human NCI-H441 cells assessed as fold induction of capsase-3/7 activity measured after 24 to 48 hrs in presence of carboplatin by caspase-glo 3/7 assay; format: functional; settings: time 24-48 hrs
[4] = Toxicity in human NCI-H292 cells xenografted CD-1 mouse assessed as weight loss at 360 mg/kg, po administered once a week for 2 weeks starting 2 hrs post-erlotinib treatment and measured during compound dosing; format: organism-based; settings: in vivo, 336 h
Outline: (§1)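 NCI-H292 cells in 50% Matrigel/PBS injected s.c. into flank of female CD1-nude mice; dosing began after 2 wk at mean tumour 0.2 cm³, n = 5/group. […] Body weight and signs monitored; treatment ended day 16.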

[5] = tested on: A-431; experiment: Synergistic antiproliferative activity against human A-431 cells assessed as combination index at ED50 measured after 72 hrs in presence of erlotinib by celltiter-glo assay; format: functional
Outline: (§2)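 Cells were seeded at 2–3 × 10³ per well in RPMI 1640 with 10% FBS. At 24 h, MK-2206 and the partner drug were added simultaneously at constant concentration ratios spanning each agent's IC₅₀, for 72 h. Growth was read as cellular ATP by CellTiter-Glo. CI was taken from median-effect plots of each agent alone and in combination (Chou–Talalay), at ED₅₀, ED₇₅ and ED₉₀.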

[6] = tested on: SK-OV-3; experiment: Synergistic antiproliferative activity against human SK-OV-3 cells assessed as combination index at ED90 measured after 72 hrs in presence of lapatinib by celltiter-glo assay; format: functional
[7] = In vivo inhibition of AKT phosphorylation at S473 residue in human NCI-H292 cells xenografted mouse at 120 mg/kg, po administered as single dose measured after 12 hrs by Western blot analysis relative to control; format: functional
[8] = tested on: NCI-N87; experiment: Synergistic antiproliferative activity against human NCI-N87 cells assessed as combination index at ED50 measured after 72 hrs in presence of lapatinib by celltiter-glo assay; format: functional
[9] = target: RAC-alpha serine/threonine-protein kinase (Homo sapiens) (UniProt P31749); experiment: Inhibition of AKT in human A-431 cells assessed as reduction in AKT phosphorylation at S473 residue at 5 umol/L measured after 5 hrs by Western blot analysis; format: cell-based; settings: dose 5.0 µmol/L
RAC-alpha serine/threonine-protein kinase (Homo sapiens), sequence (P31749 whole entry): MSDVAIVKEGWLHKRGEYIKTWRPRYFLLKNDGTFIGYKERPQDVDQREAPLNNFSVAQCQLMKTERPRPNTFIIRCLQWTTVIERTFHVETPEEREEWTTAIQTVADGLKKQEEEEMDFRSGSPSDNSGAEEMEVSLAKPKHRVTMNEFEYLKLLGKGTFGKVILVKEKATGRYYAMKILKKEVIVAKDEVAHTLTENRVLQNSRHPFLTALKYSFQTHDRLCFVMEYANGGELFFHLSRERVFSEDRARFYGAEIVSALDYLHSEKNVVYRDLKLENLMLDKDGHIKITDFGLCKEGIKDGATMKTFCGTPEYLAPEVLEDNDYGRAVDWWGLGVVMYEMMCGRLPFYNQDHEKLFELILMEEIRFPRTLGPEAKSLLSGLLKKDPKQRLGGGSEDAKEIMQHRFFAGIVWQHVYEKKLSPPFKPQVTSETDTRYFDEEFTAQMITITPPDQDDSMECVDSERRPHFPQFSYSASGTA
Outline: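 Cells were lysed in Tris-HCl pH 7.5, 150 mM NaCl, 1% Triton X-100 with protease and phosphatase inhibitors. Lysates were run on SDS-PAGE, transferred to nitrocellulose and probed with phospho-specific antibodies.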

[10] = tested on: HCC827; experiment: Synergistic antiproliferative activity against human HCC827 cells assessed as combination index at ED50 measured after 72 hrs in presence of erlotinib by celltiter-glo assay; format: functional
Outline: (§3)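 Cells grown in RPMI 1640 with 10% heat-inactivated FBS at 37°C, 5% CO₂. Seeded at 2 to 3 × 10³ per well; drugs added 24 h later. […] Viability read as cellular ATP by CellTiter-Glo. CI calculated by Chou–Talalay from median-effect plots at ED50, ED75 and ED90.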

[11] = tested on: MDA-MB-468; experiment: Synergistic antiproliferative activity against lapatinib pretreated human MDA-MB-468 cells assessed as combination index at ED90 measured after 72 hrs by celltiter-glo assay; format: functional
[12] = Toxicity in human PC-3 cells xenografted CD1 nude mouse assessed as body weight loss at 120 mg/kg, po administered 3 times per week for 2 weeks starting 24 hrs post docetaxel treatment and measured on day 15; format: organism-based; settings: in vivo, 360 h, time 15 day
Outline: (§4)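 Male CD1-nude mice with s.c. PC-3 tumours (50% Matrigel/50% PBS, left flank), randomized at mean 0.2 cm³, n=5/group, treated from 25 d post-implant. Body weight monitored versus vehicle-only controls.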

[13] = Toxicity in human NCI-H292 cells xenografted CD-1 mouse assessed as death at 120 mg/kg, po administered 3 times per week for 2 weeks and measured during compound dosing; format: organism-based; settings: in vivo, 336 h; outline: as §1
[14] = tested on: A-431; experiment: Synergistic antiproliferative activity against human A-431 cells assessed as combination index at ED90 measured after 72 hrs in presence of erlotinib by celltiter-glo assay; format: functional; outline: as §2
[15] = tested on: NCI-H441; experiment: Induction of apoptosis in human NCI-H441 cells assessed as fold induction of capsase-3/7 activity measured after 24 to 48 hrs in presence of gemcitabine by caspase-glo 3/7 assay; format: functional; settings: time 24-48 hrs
[16] = tested on: NCI-H441; experiment: Synergistic antiproliferative activity against human NCI-H441 cells assessed as combination index at ED25 to ED90 measured after 72 hrs in presence of gemcitabine by celltiter-glo assay; format: functional
[17] = tested on: SK-BR-3; experiment: Synergistic antiproliferative activity against human SK-BR-3 cells assessed as combination index at ED50 measured after 72 hrs in presence of lapatinib by celltiter-glo assay; format: functional
[18] = tested on: Calu-6; experiment: Synergistic antiproliferative activity against human Calu-6 cells assessed as combination index at ED50 measured after 72 hrs in presence of erlotinib by celltiter-glo assay; format: functional; outline: as §3
[19] = tested on: HCC70; experiment: Synergistic antiproliferative activity against human HCC70 cells assessed as combination index at ED50 measured after 72 hrs in presence of lapatinib by celltiter-glo assay; format: functional; outline: as §3
[20] = tested on: MDA-MB-453; experiment: Synergistic antiproliferative activity against human MDA-MB-453 cells assessed as combination index at ED90 measured after 72 hrs in presence of docetaxel by celltiter-glo assay; format: functional; outline: as §3
[21] = target: RAC-alpha serine/threonine-protein kinase (Homo sapiens) (UniProt P31749); experiment: Inhibition of AKT in human HCC827 cells assessed as reduction in PRAS40 phosphorylation at T246 residue at 5 umol/L measured after 5 hrs by Western blot analysis; format: cell-based; settings: dose 5.0 µmol/L
[22] = Toxicity in human PC-3 cells xenografted CD1 nude mouse assessed as body weight loss at 120 mg/kg, po administered 3 times per week for 2 weeks measured on day 15; format: organism-based; settings: in vivo, 360 h, time 15 day; outline: as §4
[23] = tested on: NCI-H1299; experiment: Antiproliferative activity against human NCI-H1299 cells assessed as reduction in cell proliferation measured after 72 hrs by celltiter-glo assay; format: functional, cell-based; settings: NCI-H1299, 72 h
Outline: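 Cells in RPMI 1640 with 10% heat-inactivated FBS at 37°C and 5% CO₂ were seeded at 2 to 3 × 10³ per well. […] Growth was read as cellular ATP by CellTiter-Glo.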

[24] = Toxicity in human SK-OV-3 cells xenografted CB17/icr SCID mouse assessed as body weight loss at 60 to 120 mg/kg, po administered 3 times per week for 2 weeks starting 2 hrs post lapatinib treatment and measured during compound dosing; format: organism-based; settings: in vivo, 336 h, dose 60-120 mg/kg
Outline: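 SK-OV-3 cells in 50% Matrigel/PBS injected s.c. into flank of female C.B-17/ICR-scid mice; dosing began after 3 wk, randomized at mean tumour 0.13 cm³ (n = 5). Lapatinib 100 mg/kg p.o. in distilled water 5 d/wk for 2 wk; MK-2206 in 30% Captisol p.o. days 0, 2, 4, 7, 9, 11. Body weight and physical signs monitored.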

[25] = tested on: SK-BR-3; experiment: Synergistic antiproliferative activity against lapatinib pretreated human SK-BR-3 cells assessed as combination index at ED90 measured after 72 hrs by celltiter-glo assay; format: functional

For `Cl.NC1(c2ccc(-c3nc4ccn5c(=O)[nH]nc5c4cc3-c3ccccc3)cc2)CCC1`, the CI90 [1] was 0.18, the CI50 [2] was 0.18 and the “fold change (FC)” value [3] was 2.3. For the same molecule, the Activity [4] was “Toxic”, the CI50 [5] was 0.42 and the CI90 [6] was 0.25. For the same molecule, the inhibition in vivo at 120 mg/kg [7] was 53.1%, the CI50 [8] was 0.45 and the inhibition [9] was “Active”. For the same molecule, the CI50 [10] was 0.39, the CI90 [11] was 0.18 and the Activity [12] was “Non-Toxic”. For the same molecule, the Activity [13] was “Non-Toxic”, the CI90 [14] was 0.14 and the “fold change (FC)” value [15] was 2.3. It also gave a CI [16] of 0.37, a CI50 [17] of 0.43 and a CI50 [18] of 0.49. For the same molecule, the CI50 [19] was 0.46, the CI90 [20] was 0.3 and the inhibition [21] was “Active”. The Activity [22] was “Non-Toxic”, the IC50 [23] was 27 µM and the Activity [24] was “Non-Toxic”. It also gave a CI90 [25] of 0.18.
